PKD1 kinase inh – blocks activity of human protein kinase D1 | Q15139 | PKD1 kinase fluorescence polarization assay | inhibition, % (no concentration beside the values) | 200,000 tested, 0.056% active | AID 797; in the data active = inhibition above about 50%
C8 TRAIL sens – caspase-8 TRAIL sensitization | 360,000 tested, 1% active | inhibition (viability loss, TRAIL sensitization), % at 10 µM | NB7+C8 cells + TRAIL, ATPlite viability luminescence;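 active = compounds causing at least 50% loss of cell viability in the single-dose screen, relative to plate controls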
PPC-1+TRAIL kill – PPC-1 cancer cell killing with TRAIL present; cell killing (% activity), % at 4 µM or 5 µM; 220,000 tested, 0.41% active; AID 1443; PPC-1 cells + TRAIL, ATPLite viability luminescence;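 active = cell killing above 50% in the first pass at 4 µM, then a duplicate retest at 5 µM averaging 50% or more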
FLuc inh counter – inhibits firefly luciferase, flagging false hits in luciferase inhibition screens. P08659. ATPLite firefly luciferase biochemical luminescence, 10 min. inhibition, % at 10 µM. 200,000 tested, 1.5% active. AID 1006;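 active = inhibition above about 50% when tested at 10 µM, limit read from the data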
FLuc stim CS – firefly luciferase counter-screen for stimulation assays. P08659. ATPlite luciferase biochemical, luminescence, 10 min; 0 = ATP-free wells, 1 = DMSO control. activation factor at 10 µM. 200,000 tested, under 10 active. AID 1027;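 active = luciferase activation factor, scaled between plate controls, of at least 2 with compound at 10 µM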
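Material: Luciferase/luciferin reagent mix | Doses: Test compounds dosed from 2 mM stocks in 100% DMSO | Timing: 10 min incubation after luciferase reagent addition, room temperature | Measured by: Luminescence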
Wee1 stabilizer – human Wee1 degradation inhibition, primary screen; P30291; HeLa Luc-Wee1K328M stability, luciferase luminescence; 100% = proteasome inhibitor MG132 effect; reporter increase, % at 5 µM; 220,000 tested, 1.2% active; AID 1321;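 active = activation above the mean of all tested compounds plus 3 SD, set per screening run, cut at about 8.8% in these data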;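 also: cells exposed to compound for 20 h before luminescence read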
PPC-1 tox – PPC-1 cell cytotoxicity. AID 1447. 1,200 tested, 50% active. cytotoxicity, % at 5 µM. PPC-1 viability, ATPlite luminescence, overnight. shares compounds with PPC-1+TRAIL kill;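 active = reconfirmed compounds whose average cytotoxicity reaches 50% or more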
A number is an active result. Rows were chosen to be rich in hits. Some 2.2% of all compounds tested hit in one or more screens of this group.

Screening CCCn1c(N)c(N2CCCCC2)c(=O)n(CC(=O)Nc2cccc(S(=O)(=O)N(C)C)c2)c1=O returned C8 TRAIL sens inactive.
`CCCCCCCCCCCCCCCCn1cc[n+](CC(C)=O)c1` gave PKD1 kinase inh inactive, C8 TRAIL sens inactive, PPC-1+TRAIL kill inactive, FLuc inh counter inactive, FLuc stim CS inactive, Wee1 stabilizer inactive and PPC-1 tox inactive.
For COCCN1CCN(c2cc(-c3ccccc3)nc3cc(-c4cccc(F)c4)nn23)CC1 the results were PKD1 kinase inh inactive, C8 TRAIL sens inactive, PPC-1+TRAIL kill inactive, FLuc inh counter inactive, FLuc stim CS inactive, Wee1 stabilizer inactive and PPC-1 tox inactive.
CN(Cc1ccco1)C(=O)c1ccc(S(=O)(=O)N2CCCCCC2)cc1 was read as C8 TRAIL sens inactive.
`Cc1ccc(NC(=O)NC(=O)N(C(C)C)S(=O)(=O)c2ccc(C)cc2)cc1` gave PKD1 kinase inh inactive, C8 TRAIL sens inactive, PPC-1+TRAIL kill inactive, FLuc inh counter inactive, FLuc stim CS inactive and Wee1 stabilizer inactive.
`O=C(Cn1cc(C(=O)C(=O)N2CCOCC2)c2ccccc21)Nc1cccc(C(F)(F)F)c1` gave C8 TRAIL sens inactive.
CCCCN(C)C(=O)c1cc2cc3ccc(OC)cc3nc2s1 was read as PKD1 kinase inh inactive, C8 TRAIL sens 68.1, PPC-1+TRAIL kill inactive, FLuc inh counter 84.7, FLuc stim CS inactive, Wee1 stabilizer inactive and PPC-1 tox inactive.

Screening data as filed in PubChem BioAssay.
